Data published in ChEMBL document CHEMBL1132602, “Identification of novel classes of protein kinase inhibitors using combinatorial peptide chemistry based on functional genomics knowledge” (J Med Chem, 1999).
Starred links: 1 amine or outer side, 2 acyl side, 3 side chain; linkers in the order of their positions; H or OH if unused. Non-standard residues stand in square brackets, D forms with d. Residues, ends and D or L forms follow the SMILES beside them. X1 = O=C(C1CCC(N[*:1])CC1)[*:2]

Columns and labels:
[1] = biological target: CaM kinase II (Homo sapiens, UniProt Q13557+Q13555+Q13554+Q9UQM7); experiment: Inhibitory activity against CaMPKII (Calcium/calmodulin-dependent protein kinase type II); format: protein assay
[2] = biological target: Myosin light chain kinase, smooth muscle (Gallus gallus, UniProt P11799); experiment: Inhibitory activity against MLCK (smooth muscle myosin light chain kinase)
[3] = Ratio of the inhibitory concentrations against CaMPKII and MLCK. IC50 (CaMPKII ) / IC50 (MLCK).
In short: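 Ratio of IC50 values from the two radiometric assays, both with 0.2 mM [γ-32P]ATP and 20 μM peptide substrate. CaMPKII was activated with 30 μM CaM and 2 mM CaCl2 and run 8 min. Chicken gizzard MLCK was activated with 1 μM CaM and 5 μM CaCl2 and run 20 min. Both at 25 °C, IC50 from 15–85% activity regression.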

Myosin light chain kinase, smooth muscle, sequence (P11799 whole entry): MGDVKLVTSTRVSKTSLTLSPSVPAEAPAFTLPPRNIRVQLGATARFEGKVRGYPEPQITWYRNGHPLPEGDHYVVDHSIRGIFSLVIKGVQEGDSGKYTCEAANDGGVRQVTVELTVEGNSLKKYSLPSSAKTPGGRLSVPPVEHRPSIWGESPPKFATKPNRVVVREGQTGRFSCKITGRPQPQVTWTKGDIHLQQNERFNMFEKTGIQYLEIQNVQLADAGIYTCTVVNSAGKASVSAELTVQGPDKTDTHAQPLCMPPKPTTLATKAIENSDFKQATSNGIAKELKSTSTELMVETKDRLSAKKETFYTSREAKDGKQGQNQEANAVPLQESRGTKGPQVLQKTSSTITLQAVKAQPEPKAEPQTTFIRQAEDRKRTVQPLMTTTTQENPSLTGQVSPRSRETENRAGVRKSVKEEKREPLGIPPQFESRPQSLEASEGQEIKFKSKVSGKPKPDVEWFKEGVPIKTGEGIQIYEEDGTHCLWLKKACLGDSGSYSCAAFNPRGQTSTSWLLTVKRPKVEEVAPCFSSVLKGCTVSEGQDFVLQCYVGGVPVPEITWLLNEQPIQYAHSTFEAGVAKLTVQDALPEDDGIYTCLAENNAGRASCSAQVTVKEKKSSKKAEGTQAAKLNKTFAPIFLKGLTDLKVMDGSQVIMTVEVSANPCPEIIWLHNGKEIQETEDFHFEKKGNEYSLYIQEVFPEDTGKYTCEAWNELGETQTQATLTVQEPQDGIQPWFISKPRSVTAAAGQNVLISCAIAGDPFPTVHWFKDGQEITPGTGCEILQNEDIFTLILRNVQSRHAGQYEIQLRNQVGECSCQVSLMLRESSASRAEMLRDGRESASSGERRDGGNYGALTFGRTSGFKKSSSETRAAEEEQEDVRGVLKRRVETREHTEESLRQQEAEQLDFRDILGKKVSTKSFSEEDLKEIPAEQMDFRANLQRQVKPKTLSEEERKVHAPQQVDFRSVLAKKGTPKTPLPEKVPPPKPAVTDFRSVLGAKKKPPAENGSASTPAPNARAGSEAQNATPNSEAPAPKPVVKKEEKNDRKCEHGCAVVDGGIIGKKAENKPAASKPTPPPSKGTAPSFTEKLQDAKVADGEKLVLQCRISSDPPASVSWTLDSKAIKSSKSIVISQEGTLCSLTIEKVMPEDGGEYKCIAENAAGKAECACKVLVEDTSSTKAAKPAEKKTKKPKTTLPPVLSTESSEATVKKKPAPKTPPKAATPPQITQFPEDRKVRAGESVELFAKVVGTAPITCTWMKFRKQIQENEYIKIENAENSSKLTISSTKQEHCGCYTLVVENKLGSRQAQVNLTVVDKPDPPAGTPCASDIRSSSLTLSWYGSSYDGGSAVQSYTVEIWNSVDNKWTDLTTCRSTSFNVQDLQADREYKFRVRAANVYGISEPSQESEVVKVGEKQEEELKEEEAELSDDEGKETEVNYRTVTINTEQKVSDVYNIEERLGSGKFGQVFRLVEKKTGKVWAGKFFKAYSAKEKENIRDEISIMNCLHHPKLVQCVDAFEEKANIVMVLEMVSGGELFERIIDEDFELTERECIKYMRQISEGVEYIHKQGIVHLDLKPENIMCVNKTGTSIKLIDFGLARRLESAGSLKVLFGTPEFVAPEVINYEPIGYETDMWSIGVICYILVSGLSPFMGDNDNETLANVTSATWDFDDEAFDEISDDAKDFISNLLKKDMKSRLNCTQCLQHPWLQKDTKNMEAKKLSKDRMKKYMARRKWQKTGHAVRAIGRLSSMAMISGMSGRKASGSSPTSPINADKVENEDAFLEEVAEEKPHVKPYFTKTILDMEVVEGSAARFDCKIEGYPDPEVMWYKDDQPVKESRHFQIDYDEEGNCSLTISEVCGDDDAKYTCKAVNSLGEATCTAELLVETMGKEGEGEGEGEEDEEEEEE

## C[C@@H](O)[C@H](NC(=O)[C@H](CCCCN)NC(=O)[C@H](Cc1ccc(O)cc1)NC(=O)[C@H](CCCCN)NC(=O)[C@H](CCCCN)NC(=O)[C@@H](N)CCCN=C(N)N)C(=O)N[C@@H](CCCN=C(N)N)C(=O)N[C@@H](CCCN=C(N)N)C(=O)N[C@@H](CCCCN)C(N)=O
[1]
  IC50: > 200 µM
[2]
  IC50: 0.73 µM

## CC[C@H](C)[C@H](NC(=O)[C@H](CCCCN)NC(=O)[C@H](Cc1ccc(O)cc1)NC(=O)[C@H](CCCCN)NC(=O)[C@H](CCCCN)NC(=O)[C@@H](N)CCCNC(=N)N)C(=O)N[C@@H](CCCNC(=N)N)C(=O)N[C@@H](CCCNC(=N)N)C(=O)N[C@@H](CCCCN)C(N)=O
[1]
  IC50: 57.4 µM
[2]
  IC50: 0.16 µM

## CC[C@@H](C)[C@H](NC(=O)[C@H](CCCCN)NC(=O)[C@H](Cc1ccc(O)cc1)NC(=O)[C@H](CCCCN)NC(=O)[C@H](CCCCN)NC(=O)[C@@H](N)CCCN=C(N)N)C(=O)N[C@@H](CCCN=C(N)N)C(=O)N[C@@H](CCCN=C(N)N)C(=O)N[C@@H](CCCCN)C(N)=O
[3]
  Ratio: 359

## C[C@H](O)[C@H](NC(=O)[C@H](CCCCN)NC(=O)[C@H](Cc1ccc(O)cc1)NC(=O)[C@H](CCCCN)NC(=O)[C@H](CCCCN)NC(=O)[C@@H](N)CCCN=C(N)N)C(=O)N[C@@H](CCCN=C(N)N)C(=O)N[C@@H](CCCN=C(N)N)C(=O)N[C@@H](CCCCN)C(N)=O
[3]
  Ratio: > 274

## NCCCC[C@H](NC(=O)[C@H](CCCN=C(N)N)NC(=O)[C@H](CCCN=C(N)N)NC(=O)C1CCC(NC(=O)[C@H](CCCCN)NC(=O)[C@H](Cc2ccc(O)cc2)NC(=O)[C@H](CCCCN)NC(=O)[C@H](CCCCN)NC(=O)[C@@H](N)CCCN=C(N)N)CC1)C(N)=O (stereo not given in full) (H-RKKYK[X1]RRK-NH2)
[1]
  IC50: > 200 µM
[2]
  IC50: 0.27 µM
[3]
  Ratio: > 741

## NCCCC[C@H](NC(=O)[C@H](CCCN=C(N)N)NC(=O)[C@H](CCCN=C(N)N)NC(=O)[C@H](Cc1ccc(O)cc1)NC(=O)C1CCC(NC(=O)[C@H](Cc2ccc(O)cc2)NC(=O)[C@H](CCCCN)NC(=O)[C@H](CCCCN)NC(=O)[C@@H](N)CCCN=C(N)N)CC1)C(N)=O (stereo not given in full) (H-RKKY[X1]YRRK-NH2)
[1]
  IC50: > 200 µM
[2]
  IC50: 0.04 µM
[3]
  Ratio: > 5000

## NCCCC[C@H](NC(=O)[C@H](CCCN=C(N)N)NC(=O)[C@H](CCCN=C(N)N)NC(=O)C1CCC(NC(=O)C2CCC(NC(=O)[C@H](Cc3ccc(O)cc3)NC(=O)[C@H](CCCCN)NC(=O)[C@H](CCCCN)NC(=O)[C@@H](N)CCCN=C(N)N)CC2)CC1)C(N)=O (stereo not given in full) (H-RKKY[X1][X1]RRK-NH2)
[1]
  IC50: > 200 µM
[2]
  IC50: 0.11 µM
[3]
  Ratio: > 1820

## NCCCC[C@H](NC(=O)[C@H](CCCN=C(N)N)NC(=O)[C@H](CCCN=C(N)N)NC(=O)[C@H](Cc1ccc(O)cc1)NC(=O)[C@H](CCCCN)NC(=O)C1CCC(NC(=O)[C@H](CCCCN)NC(=O)[C@H](CCCCN)NC(=O)[C@@H](N)CCCN=C(N)N)CC1)C(N)=O (stereo not given in full) (H-RKK[X1]KYRRK-NH2)
[1]
  IC50: > 200 µM
[2]
  IC50: 1.04 µM
[3]
  Ratio: > 192

## NCCCC[C@H](NC(=O)[C@H](CCCN=C(N)N)NC(=O)[C@H](CCCN=C(N)N)NC(=O)C1CCC(NC(=O)[C@H](CCCCN)NC(=O)C2CCC(NC(=O)[C@H](CCCCN)NC(=O)[C@H](CCCCN)NC(=O)[C@@H](N)CCCN=C(N)N)CC2)CC1)C(N)=O (stereo not given in full) (H-RKK[X1]K[X1]RRK-NH2)
[1]
  IC50: > 200 µM
[2]
  IC50: 20 µM
[3]
  Ratio: > 10

## N=C(N)NCCC[C@H](NC(=O)[C@H](CCCNC(=N)N)NC(=O)[C@H](Cc1ccc(O)cc1)NC(=O)C1CCC(NC(=O)C2CCC(NC(=O)[C@H](CCCCN)NC(=O)[C@H](CCCCN)NC(=O)[C@@H](N)CCCNC(=N)N)CC2)CC1)C(=O)N[C@@H](CCCCN)C(N)=O (stereo not given in full) (H-RKK[X1][X1]YRRK-NH2)
[2]
  IC50: 2.97 µM

## NCCCC[C@H](NC(=O)[C@H](CCCN=C(N)N)NC(=O)[C@H](CCCN=C(N)N)NC(=O)[C@H](Cc1ccc(O)cc1)NC(=O)C1CCC(NC(=O)C2CCC(NC(=O)[C@H](CCCCN)NC(=O)[C@H](CCCCN)NC(=O)[C@@H](N)CCCN=C(N)N)CC2)CC1)C(N)=O (stereo not given in full) (H-RKK[X1][X1]YRRK-NH2)
[1]
  IC50: > 200 µM
[3]
  Ratio: > 67

## N=C(N)NCCC[C@H](NC(=O)C1CCC(NC(=O)C2CCC(NC(=O)C3CCC(NC(=O)[C@H](CCCCN)NC(=O)[C@H](CCCCN)NC(=O)[C@@H](N)CCCNC(=N)N)CC3)CC2)CC1)C(=O)N[C@@H](CCCNC(=N)N)C(=O)N[C@@H](CCCCN)C(N)=O (stereo not given in full) (H-RKK[X1][X1][X1]RRK-NH2)
[2]
  IC50: 20 µM

## NCCCC[C@H](NC(=O)[C@H](CCCN=C(N)N)NC(=O)[C@H](CCCN=C(N)N)NC(=O)C1CCC(NC(=O)C2CCC(NC(=O)C3CCC(NC(=O)[C@H](CCCCN)NC(=O)[C@H](CCCCN)NC(=O)[C@@H](N)CCCN=C(N)N)CC3)CC2)CC1)C(N)=O (stereo not given in full) (H-RKK[X1][X1][X1]RRK-NH2)
[1]
  IC50: > 200 µM
[3]
  Ratio: > 10

## H-RKKYKARRK-NH2
[1]
  IC50: > 200 µM
[2]
  IC50: 0.42 µM
[3]
  Ratio: > 476

## H-RKKYKDRRK-NH2
[1]
  IC50: > 200 µM
[2]
  IC50: 0.61 µM
[3]
  Ratio: > 328

## H-RKKYKERRK-NH2
[1]
  IC50: > 200 µM
[2]
  IC50: 0.87 µM
[3]
  Ratio: > 230

## H-RKKYKFRRK-NH2
[1]
  IC50: > 200 µM
[2]
  IC50: 0.15 µM
[3]
  Ratio: > 1330

## H-RKKYKGRRK-NH2 [listing 1 of 2 here]
[2]
  IC50: 0.31 µM

## H-RKKYKGRRK-NH2 [listing 2 of 2 here]
[1]
  IC50: > 200 µM
[3]
  Ratio: > 645

## H-RKKYKHRRK-NH2
[1]
  IC50: 16.2 µM
[2]
  IC50: 0.29 µM
[3]
  Ratio: 56

## H-RKKYKKRRK-NH2
[1]
  IC50: > 200 µM
[2]
  IC50: 0.22 µM
[3]
  Ratio: > 909

## H-RKKYKLRRK-NH2
[1]
  IC50: 132 µM
[2]
  IC50: 0.32 µM
[3]
  Ratio: 413

## H-RKKYKMRRK-NH2 [listing 1 of 2 here]
[1]
  IC50: > 200 µM
[3]
  Ratio: > 1250

## H-RKKYKMRRK-NH2 [listing 2 of 2 here]
[2]
  IC50: 0.16 µM

## H-RKKYKNRRK-NH2 [listing 1 of 2 here]
[2]
  IC50: 0.29 µM

## H-RKKYKNRRK-NH2 [listing 2 of 2 here]
[1]
  IC50: > 200 µM
[3]
  Ratio: > 690

## H-RKKYKPRRK-NH2
[1]
  IC50: > 200 µM
[2]
  IC50: 0.12 µM
[3]
  Ratio: > 1670

## H-RKKYKQRRK-NH2
[1]
  IC50: > 200 µM
[2]
  IC50: 0.3 µM
[3]
  Ratio: > 667

## H-RKKYKSRRK-NH2 [listing 1 of 2 here]
[2]
  IC50: 0.15 µM

## H-RKKYKSRRK-NH2 [listing 2 of 2 here]
[1]
  IC50: > 200 µM
[3]
  Ratio: > 1330

## H-RKKYKVRRK-NH2 [listing 1 of 2 here]
[1]
  IC50: > 200 µM
[3]
  Ratio: > 556

## H-RKKYKVRRK-NH2 [listing 2 of 2 here]
[2]
  IC50: 0.36 µM

## H-RKKYKWRRK-NH2
[1]
  IC50: 26.7 µM
[2]
  IC50: 0.2 µM
[3]
  Ratio: 134

## H-RKKYKYRRK-NH2
[1]
  IC50: > 200 µM
[2]
  IC50: 0.05 µM
[3]
  Ratio: > 4000
